A selection: hits, their analogues and other compounds. The true share with any hit is near 2.1%.
EBNA-1 inhibitor: EBNA-1 DNA-binding inhibitors, primary screen, biochemical, fluorescence polarization. inhibition, % at 14.8 µM. 300,000 compounds, 0.34% hits; in the data active = inhibition above about 28%
HCV NS3 hel inh: inhibitors of HCV NS3 helicase, primary screen, biochemical, Cy5 molecular beacon fluorescence. Hepatitis C virus NS3 helicase. NS3 helicase DNA unwinding. inhibition, % at 10.9 µM. 290,000 compounds, 0.56% hits;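 active = inhibition above the mean of all tested compounds plus 3 SD, set per campaign, cut at about 35% in these data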;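 also: 0% = DMSO wells and 100% = thioflavine S control wells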
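System: Hepatitis C virus NS3 helicase domain fragment enzyme | Reagent: Annealed dual-labelled DNA beacon duplex, ATP-started | Compound dosing: 10.9 µM single point, 0.8% DMSO | Incubation: 1 h reaction at 25 °C, ATP-initiated | Technique: Cy5 fluorescence | Evaluation: Percent inhibition from t60/t0 fluorescence ratio | Benchmarks: Low DMSO, high thioflavine S at 110 µM | Replication: Singlicate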
PABP polyA inh: PABP poly(A) RNA binding inhibitors, primary screen, biochemical, fluorescence polarization, uHTS | Polyadenylate-binding protein 1 (Homo sapiens), P11940 | AID 2014, 2009 | 290,000 compounds, 1% hits | inhibition, % at 35 µM;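 also: calls also rest on retests at 20 µM and on dose response follow-up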
Target sequence (P11940 whole entry, looked up): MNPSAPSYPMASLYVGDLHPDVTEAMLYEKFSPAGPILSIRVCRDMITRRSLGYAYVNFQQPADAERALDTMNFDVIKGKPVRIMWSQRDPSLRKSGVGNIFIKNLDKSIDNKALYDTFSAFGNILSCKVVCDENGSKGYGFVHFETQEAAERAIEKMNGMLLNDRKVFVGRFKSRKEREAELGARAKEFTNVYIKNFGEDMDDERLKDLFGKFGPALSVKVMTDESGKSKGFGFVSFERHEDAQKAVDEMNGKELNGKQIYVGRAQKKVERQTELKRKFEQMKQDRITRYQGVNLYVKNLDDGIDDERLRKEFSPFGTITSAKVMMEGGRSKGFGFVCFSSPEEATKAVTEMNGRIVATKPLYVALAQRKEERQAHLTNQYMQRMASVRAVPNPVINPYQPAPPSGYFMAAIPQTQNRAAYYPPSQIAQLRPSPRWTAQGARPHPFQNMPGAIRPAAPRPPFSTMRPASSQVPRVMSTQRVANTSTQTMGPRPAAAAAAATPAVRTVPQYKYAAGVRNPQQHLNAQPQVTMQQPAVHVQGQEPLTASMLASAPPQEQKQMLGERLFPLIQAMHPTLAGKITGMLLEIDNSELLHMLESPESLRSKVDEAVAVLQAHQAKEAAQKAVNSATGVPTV
eIF4H inh: human eIF4H binding inhibitors, primary screen, translation initiation inhibitor project, biochemical, uHTS, fluorescence polarization; inhibition, % at 35 µM; 290,000 compounds, 0.94% hits; Eukaryotic translation initiation factor 4H (Homo sapiens), Q15056; AID 2012, 2009; eIF4H fluorescence polarization binding assay;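 also: calls also rest on retests at 20 µM and on dose response follow-up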
PABP1 MLLE inh: inhibitors of PABP1 MLLE–PAM2 peptide binding, primary screen, biochemical, fluorescence polarization, FITC-PAM2, GST-MLLE; Polyadenylate-binding protein 1 (Homo sapiens), P11940; 360,000 compounds, 0.36% hits; inhibition, % at 20 µM; in the data active = inhibition above about 35%, passing the limit was not always enough;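 also: plate controls were DMSO wells with GST-MLLE for no effect and wells lacking GST-MLLE protein for full effect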
ZTA DNA inh: counter-screen for EBNA-1 inhibitors: inhibitors of Epstein-Barr virus ZTA; P03206; ZTA-DNA binding, fluorescence polarization; 320,000 compounds, 0.15% hits; inhibition, % at 11 µM; AID 2234; in the data active = inhibition above about 33%
NS3 hel confirm: HCV NS3 helicase inhibitors, retest, confirmation, biochemical, Cy5 molecular beacon fluorescence, triplicate | NS3 helicase DNA unwinding | inhibition, % at 10.9 µM | 1,600 compounds, 31% hits | shares compounds with HCV NS3 hel inh;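 active = inhibition above the mean of all tested compounds plus 3 SD, cutoff set per campaign, cut at about 36% in these data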
DNA FID counter: compounds displacing fluorescent DNA intercalator, artefact control for HCV NS3 helicase inhibitor project, biochemical, FID fluorescence, triplicate. inhibition, % at 7.9 µM. 1,600 compounds, 4% hits. shares compounds with HCV NS3 hel inh. DNA fluorescent intercalator displacement; in the data active = inhibition above about 37%;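 also: 0% = vehicle and 100% = reference compound; higher means more displacement of ethidium bromide from the DNA hairpin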
DNA FID DR: compounds displacing fluorescent intercalator from DNA, dose response, counter-screen for HCV NS3 helicase inhibitor project, biochemical, fluorescence. IC50, µM. shares compounds with HCV NS3 hel inh. 120 tested, under 10 active. fluorescent intercalator displacement from DNA
* marks the source's active call; other numbers are inactive results; / = not tested or not shown; + = active, no number. Unless noted, no rule for the calls is given here.

SMILES | EBNA-1 inhibitor | HCV NS3 hel inh | PABP polyA inh | eIF4H inh | PABP1 MLLE inh | ZTA DNA inh | NS3 hel confirm | DNA FID counter | others
CCN1C(=O)CC(Sc2ccccc2C(=O)O)C1=O (configuration not stated) | 8.1 | 1.6 | 11.6 | -4.8 | 20.2 | 0.5 | / | /
COc1ccc2nc3n(c(=O)c2c1)-c1cc2ccccc2cc1C(=O)NC3Cc1ccccc1 (configuration not stated) | / | / | / | / | -6.3 | / | / | /
O=C(Cc1c(F)cccc1Cl)OCC(=O)c1ccc[nH]1 | / | / | / | / | -6.5 | / | / | /
CC1CCCCC1NC(=O)COC(=O)c1c2c(nc3ccccc13)/C(=C/c1ccco1)CC2 (configuration not stated) | 9.9 | 46.6* | -7.6 | 88.3 | -22.3 | -10.1 | 97.0* | 0.7 | DNA FID DR=>79.4
O=C(O)c1c(C(=O)N2N=C3/C(=C/c4ccccc4)CCCC3C2c2ccccc2)cccc1[N+](=O)[O-] (configuration not stated) | 6.1 | 48.9* | 17.1 | 2.6 | 5.0 | 23.0 | 69.3* | -5.8
Cc1cc(/C=C2\Cc3ccccc3C2=O)c(C)n1-c1ccccc1 | 7.6 | 38.8* | 0.9 | 8.9 | -69.1 | 0.0 | -17.1 | -20.3
Cc1cccc(Oc2nc3c(c(=O)n(C)c(=O)n3C)n2C)c1 | 1.9 | 4.5 | 0.2 | -4.1 | 2.8 | -11.9 | / | /
NC(=O)CN1C(=O)NC2(CCCc3sccc32)C1=O (configuration not stated) | -4.5 | 16.1 | -5.3 | 1.8 | -1.0 | -7.2 | / | /
CCOC(=O)c1ccc(N(C(=O)CNC(=O)c2ccco2)C(C(=O)NCC2CCCO2)c2ccc(OC)c(OC)c2)cc1 (configuration not stated) | 15.4 | 50.9* | 0.0 | -3.3 | 11.5 | 4.9 | -10.2 | -53.2
COCCn1c(SCC(=O)N2CCC(C)CC2)nc2c(c1=O)SCC2 | -0.6 | -4.3 | 1.3 | -3.5 | -11.5 | 1.6 | / | /
CC1CCCC2(C1)NC(=S)c1c(sc3c1CCCC3)N2 (configuration not stated) | 2.6 | 36.4* | 39.2 | 14.1 | 28.4 | -18.7 | 1.3 | 10.2
Cc1nn(-c2ccccc2)c2nc(-c3ccco3)cc(C(=O)O)c12 | 16.7 | 42.4* | 66.2* | 88.2* | 6.4 | 9.9 | 66.6* | -8.9
COc1ccc(CCNC(=O)COC(=O)/C=C/c2cc(OC)c(OC)c(OC)c2)cc1OC | -2.8 | 43.2* | -10.0 | 6.2 | -7.4 | 13.0 | -14.8 | -41.5
CC(C)CNC(=O)COC(=O)c1c2c(nc3ccccc13)/C(=C/c1cccs1)CC2 | 2.8 | 74.4* | -11.0 | 28.1 | 3.4 | -5.7 | -8.3 | -8.5
Cc1sc2nc(C)n(/N=C/c3ccccc3)c(=O)c2c1C | -1.5 | 10.3 | -1.2 | -10.4 | -5.6 | 1.3 | / | /
O=C(CC1CCCC1)NNC(=O)c1ccc(F)cc1 | -8.8 | / | / | / | -1.4 | 3.5 | / | /
COc1ccccc1N1CCN(C(=O)CSc2nc(C)c(Cc3ccccc3)c(=O)[nH]2)CC1 | -5.0 | 41.4* | 8.8 | 4.0 | -8.7 | -4.9 | -18.5 | -42.7
CCCCC(CCC(=O)O)(C(=O)OCC)c1csc(Nc2ccc(OCC)cc2)n1 (configuration not stated) | 4.2 | 84.9* | -9.4 | 0.8 | 8.8 | 6.1 | 58.3* | -28.1
Cc1cccc(C(=O)Oc2ccc(/C=N/NC(=O)c3ccncc3)cc2)c1 | -10.1 | 8.2 | -3.3 | -6.7 | 15.8 | 1.7 | / | /
Cc1cc(NC(=O)CSc2ncn[nH]2)no1 | -11.4 | -1.1 | -4.9 | 0.6 | -13.7 | 0.8 | / | /
O=C1CC(=O)c2c1cccc2[N+](=O)[O-] | / | 36.7* | 53.2* | 65.1* | / | / | 90.3* | 15.6
O=C(CSc1nccn1Cc1ccccc1)Nc1ccccc1 | -9.7 | 0.3 | 2.9 | -2.0 | -4.5 | 1.5 | / | /
CCN(C(=S)NCCOC)c1cccc2ccccc12 | 8.9 | 43.9* | 1.8 | -5.0 | -76.2 | 0.8 | 1.4 | -31.4
Cc1nn(CC(=O)Nc2ccc(C(=O)N3CCCC3)cc2)c(=O)c2ccccc12 | -3.4 | 3.8 | 2.6 | 11.5 | -20.1 | -17.2 | / | /
Cc1cc2cc(C(c3nnnn3Cc3ccco3)N3CCc4ccccc4C3)c(=O)[nH]c2cc1C (configuration not stated) | -6.7 | 39.0* | 85.1* | 62.7* | 1.4 | -2.8 | 64.5* | -3.5 | DNA FID DR=>79.4
SMILES | EBNA-1 inhibitor | HCV NS3 hel inh | PABP polyA inh | eIF4H inh | PABP1 MLLE inh | ZTA DNA inh | NS3 hel confirm | DNA FID counter | others
CC(C)CN(Cc1cc2ccccc2[nH]c1=O)C(=O)c1cccnc1 | 7.7 | -1.4 | -1.7 | -10.8 | 9.7 | -6.6 | / | /
CC(CCc1ccco1)NC(=O)CCc1nnc2ccc(NCc3ccccc3Cl)nn12 (configuration not stated) | -0.9 | 61.5* | 1.4 | -4.1 | -13.0 | -22.1 | 4.2 | -1.6
Cn1cccc1CC(=O)NNC(=S)Nc1ccc(Cl)cc1 | -16.2 | 36.4* | 3.3 | 57.1 | 14.5 | -17.2 | -8.7 | 9.7
COc1ccccc1NC(=O)c1sc2nc(-c3ccco3)ccc2c1N | -7.0 | 48.7* | 40.4 | 49.1 | -32.4 | 4.4 | 1.4 | 16.7
Cc1cc(NC(=O)c2cnn3c(C(F)(F)F)cc(-c4ccc(Br)cc4)nc23)no1 | 5.3 | 2.8 | 2.1 | 7.0 | 3.5 | 5.0 | / | /
CC(C)Nc1ccc(Cl)cc1[N+](=O)[O-] | -18.3 | 41.0* | -2.9 | -2.3 | / | -19.6 | -12.2 | 1.0
CC(C)Cn1c(SCC(=O)c2ccc(Cl)s2)nnc1-c1ccco1 | -14.8 | 38.8* | 13.1 | 0.2 | -0.4 | 14.4 | -23.7 | -27.6
CCOC(=O)COc1cc(Br)c(/C=N/Nc2ccccc2)cc1OC | 6.0 | -5.7 | 10.4 | 10.3 | -36.9 | 4.5 | / | /
Cc1cc(=O)[nH]c(-n2[nH]c3c(c2=O)CCCC3)n1 | 4.9 | 7.0 | 17.2 | 13.7 | 11.0 | -11.6 | / | /
COc1ccc(C(C)=O)cc1CON=C1CSCc2ccccc21 | / | / | / | / | 26.1 | / | / | /
CCOC(=O)c1[nH]c(C)c(C(=O)OCC(=O)NC2CCS(=O)(=O)C2)c1C (configuration not stated) | 7.3 | -1.3 | 9.1 | 9.6 | -40.2 | 12.2 | / | /
CCc1ccc(S(=O)(=O)/N=C2\C=C(NS(=O)(=O)c3ccccc3)C(=O)c3ccccc32)cc1 | / | -7.5 | 18.3 | -7.4 | 10.5 | / | / | /
COc1ccc(OC)c(/C=C/c2ccc3cccc(O)c3n2)c1 | -10.3 | 59.9* | -6.5 | 19.9 | 3.1 | -17.0 | -10.7 | -0.9
O=C(Nc1ccnn1C1CCN(Cc2ccccc2)CC1)C1CCOC1 (configuration not stated) | -2.7 | -6.3 | -6.1 | 4.0 | 1.2 | -2.1 | / | /
O=C(NCC1CCCCC1)c1cc2ccccc2cc1O | -0.4 | 10.3 | 3.9 | -18.8 | -2.0 | -18.0 | / | /
